Reference: ChEMBL document CHEMBL4270646, “Novel antimalarial chloroquine- and primaquine-quinoxaline 1,4-di-N-oxide hybrids: Design, synthesis, Plasmodium life cycle stage profile, and preliminary toxicity studies” (Eur J Med Chem, 2018)

How the values were obtained:
[1] = Selectivity index, ratio of CC50 for human primary hepatocytes to IC50 for GFP-expressing Plasmodium falciparum sporozoites; assay type: toxicity; settings: read-out: Ratio CC50/IC50
Method in brief: (§1)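 Selectivity index = CC50 (matching cell) / IC50 (matching parasite). Cell–parasite pairs: HepG2-CD81 with P. yoelii, HepG2 with P. berghei, human hepatocytes with P. falciparum.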

Mus musculus [2] = assay: Acute toxicity in BALB/c mouse assessed as appearance of bright hair without erection at 300 to 500 mg/kg, po administered as single dose measured every day for 14 days; assay type: organism-based; settings: in vivo, 336 h
Method in brief: (§2)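 Female BALB/c mice, 6-8 weeks old, 20-23 g, in groups of three. Single oral dose of 300 or 500 mg/kg; vehicle DMSO 100% given to controls. Mice watched for signs of toxicity for 4 h after dosing. Physical appearance, injury, pain and illness recorded daily for 14 days. Euthanasia in a CO2 chamber on day 14 or earlier if suffering.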

Mus musculus [3] = assay: Acute toxicity in BALB/c mouse assessed as effect on body weight at 300 mg/kg, po administered as single dose measured every day for 14 days; assay type: organism-based; settings: in vivo, 336 h; method in brief: as §2
Plasmodium yoelii [4] = assay: Antiplasmodial activity against Plasmodium yoelii 17XNL sporozoites infected in BALB/c mouse assessed as pre-patent time period of parasitaemia at 100 mg/kg, po measured at day 4 by […]; assay type: functional
Method in brief: (§3)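 BALB/c mice (6-8 weeks, 20-23 g), n=4 per hybrid group and n=5 per control. Dosed orally at 100 mg/kg (100 µL) on days -1, 0, +1 and +2. Vehicle was DMSO 100%; primaquine diphosphate given at 30 mg/kg daily. On day 0, 5 x 10^3 cryopreserved P. yoelii 17XNL sporozoites injected i.v. Parasitaemia read by Giemsa smear and SYBR Green flow cytometry. Groups compared by Kruskal-Wallis test.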

[5] = Genotoxicity in Salmonella typhimurium TA1535 harboring pSK1002 assessed as umu gene induction at 0.001 to 0.063 mg/ml after 4 hrs in absence of Sprague-Dawley rat liver S9 fraction by beta-galactosidase reporter gene assay relative to control; assay type: toxicity, organism-based; settings: salmonella enterica subsp. enterica serovar typhimurium; read-out: FC
Method in brief: (§4)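 SOS/umu test, 4 h at 37°C, with S9 mix or PBS. Positive controls 4-NQO (2.5 µg/mL final, no S9) and 2-AA (0.0125 mg/mL final, with S9). Aliquots incubated with ONPG 0.9 mg/mL in B-buffer for 30 min at 28°C, then stopped with 1 M Na2CO3. Activity calculated as A420/A600. Induction factor is the ratio to the DMSO control; genotoxic if ≥2 at ≥80% survival.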

Plasmodium falciparum [6] = assay: Antiplasmodial activity against the multidrug-resistant Plasmodium falciparum […] infected in human red blood cells assessed as reduction in parasite growth after 48 hrs by Hoechst 33342 staining based flow cytometric analysis; assay type: functional, organism-based
Method in brief: (§5)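 Ring-stage cultures (>80% rings) at 1% parasitaemia in A+ human erythrocytes, 2% haematocrit. Medium RPMI 1640 with 10% A+ serum, 37°C, 5% CO2/5% O2. Compounds in DMSO at 1.56–100 µg/mL final, DMSO ≤1%. After 48 h, cells stained with Hoechst 33342 and 1×10^4 counted by flow cytometry. IC50 from logistic dose-response regression; three independent experiments in triplicate.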

[7] = Genotoxicity in Salmonella typhimurium TA1535 harboring pSK1002 assessed as umu gene induction at 0.001 to 0.063 mg/ml after 4 hrs in presence of Sprague-Dawley rat liver S9 fraction by beta-galactosidase reporter gene assay relative to control; assay type: toxicity, organism-based; settings: salmonella enterica subsp. enterica serovar typhimurium; read-out: FC; method in brief: as §4
Mus musculus [8] = assay: Acute toxicity in BALB/c mouse assessed as effect on feeding habbit at 300 mg/kg, po administered as single dose measured every day for 14 days; assay type: organism-based; settings: in vivo, 336 h; method in brief: as §2
Plasmodium falciparum [9] = assay: Antiplasmodial activity against GFP-harboring Plasmodium falciparum sporozoites infected in human primary hepatocytes assessed as reduction in parasite growth treated every 24 hrs by DAPI staining-based fluorescence microscopic analysis; assay type: functional, organism-based
Method in brief: (§6)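 Collagen-coated wells seeded with HepG2 (P. berghei), HepG2-CD81 (P. yoelii) or primary human hepatocytes (P. falciparum). Sporozoites added: 5×10^3 to 1×10^4 per well to the cell lines, 2.5×10^4 per well to hepatocytes. Compounds given at infection: top 10 µg/mL plus seven serial dilutions, renewed at 3 h and then every 24 h. Cultures grown 40 h (cell lines) or 8 days (hepatocytes) at 37°C. Methanol-fixed, HSP70 immunolabelled, DAPI counterstained. IC50 from logistic regression; triplicate.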

Plasmodium berghei = assay: Antiplasmodial activity against GFP-harboring Plasmodium berghei sporozoites infected in human HepG2 cells assessed as reduction in parasite growth treated every 24 hrs by DAPI staining-based fluorescence microscopic analysis; assay type: functional, organism-based; settings: HepG2, 24 h; method in brief: as §6
Plasmodium yoelii [10] = assay: Antiplasmodial activity against Plasmodium yoelii 17XNL sporozoites infected in BALB/c mouse assessed as parasite burden at 100 mg/kg, po measured at day 4 by […] (reference value: 0.06%); assay type: functional; method in brief: as §3
[11] = Genotoxicity in Salmonella typhimurium TA1535 harboring pSK1002 assessed as bacterial survival at 0.001 to 0.063 mg/ml after 4 hrs in presence of Sprague-Dawley rat liver S9 fraction by SOS/umu assay relative to control; assay type: toxicity, organism-based; settings: salmonella enterica subsp. enterica serovar typhimurium; read-out: Survival
Method in brief: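 Log-phase S. typhimurium TA1535/pSK1002 (OD600 0.15–0.4) exposed for 4 h at 37°C with shaking, with 10% rat S9 mix or PBS. Eleven twofold dilutions tested from 1 mg/mL final; DMSO as solvent control. A600 read. Survival expressed as % of negative-control A600.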

Mus musculus [12] = assay: Acute toxicity in BALB/c mouse assessed as appearance of clear and bright eyes at 300 to 500 mg/kg, po administered as single dose measured every day for 14 days; assay type: organism-based; settings: in vivo, 336 h; method in brief: as §2
[13] = Selectivity index, ratio of CC50 for human HepG2 cells to IC50 for GFP-expressing Plasmodium berghei sporozoites; assay type: toxicity; settings: read-out: Ratio CC50/IC50; method in brief: as §1
Plasmodium yoelii [14] = assay: Antiplasmodial activity against GFP-harboring Plasmodium yoelii sporozoites infected in human HepG2 cells expressing CD81 assessed as reduction in parasite growth treated every 24 hrs by DAPI staining-based fluorescence microscopic analysis; assay type: functional, organism-based; settings: HepG2, 24 h; method in brief: as §6
Mus musculus [15] = assay: Acute toxicity in BALB/c mouse assessed as behavioral changes at 300 mg/kg, po administered as single dose measured every day for 14 days; assay type: organism-based; settings: in vivo, 336 h; method in brief: as §2
Plasmodium yoelii [16] = assay: Antiplasmodial activity against Plasmodium yoelii 17XNL sporozoites infected in BALB/c mouse assessed as decrease in parasitaemia in blood at 100 mg/kg, po measured at day 4 by […] relative to control; assay type: functional; parameters: scale not given: the % may be the effect or the level left; method in brief: as §3
Plasmodium falciparum [17] = assay: Antiplasmodial activity against chloroquine-sensitive Plasmodium falciparum 3D7 infected in human red blood cells assessed as reduction in parasite growth after 48 hrs by Hoechst 33342 staining based flow cytometric analysis; assay type: functional, organism-based; settings: 3D7, 48 h; method in brief: as §5
Plasmodium yoelii [18] = assay: Antiplasmodial activity against Plasmodium yoelii 17XNL sporozoites infected in BALB/c mouse assessed as incident of decrease in peripheral blood parasite levels at 100 mg/kg, po measured at day 1 by […] relative to control; assay type: functional; parameters: scale not given: the % may be the effect or the level left; method in brief: as §3

COc1cc(NC(C)CCCNC(=O)c2c(C)[n+]([O-])c3ccccc3[n+]2[O-])c2ncccc2c1 (centres undefined)
selectivity ratio [1]: 39.5 | Activity (Mus musculus [2]): Non-Toxic | Activity (Mus musculus [3]): Non-Toxic | Time (Plasmodium yoelii [4]): 24 h | fold induction at 4 h [5]: < 2 | IC50 (Plasmodium falciparum [6]): 68.2 µM | fold induction at 4 h [7]: < 2 | Activity (Mus musculus [8]): Non-Toxic | IC50 (Plasmodium falciparum [9]): 5.38 µM | IC50 (Plasmodium berghei): 5.19 µM | Activity (Plasmodium yoelii [10]): 0% | viability at 4 h [11]: > 80% | Activity (Mus musculus [12]): Non-Toxic | selectivity ratio [13]: 7.59 | IC50 (Plasmodium yoelii [14]): 1.39 µM | Activity (Mus musculus [15]): Non-Toxic | Activity (Plasmodium yoelii [16]): 95.97% | IC50 (Plasmodium falciparum [17]): 67.2 µM | Activity (Plasmodium yoelii [18]): 25%
